The values below come from ChEMBL document CHEMBL3867488 (ACS Med Chem Lett, 2016).

The species entered for one data set is Macaca fascicularis. Description: Agonist activity at LXR-beta in cynomolgus monkey whole blood assessed as ABCA1 gene induction by measuring ABCA1 mRNA level after 4 hrs by SYBR-Green dye-based Q-PCR analysis relative to control. It is filed as tissue-based.
A short description of data set [1]: Plasma concentration in cynomolgus monkey at 10 mg/kg, po qd administered via gavage for 14 days measured after 5 hrs of last-dose by LC/MS/MS analysis. Format: ADME, organism-based, Macaca fascicularis. The gist of the method: (§1)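 Cynomolgus monkeys dosed daily for 14 days. On day 14, plasma drug concentration was taken 5 h post-dose. Plasma triglycerides were expressed as % elevation over baseline, with significance tested by ANOVA (p < 0.05).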

Data set [2] can be described thus: Effect on plasma triglyceride level in cynomolgus monkey at 10 mg/kg, po qd administered via gavage for 14 days measured after 24 hrs of last-dose relative to base line. It is filed as ADME, organism-based, Macaca fascicularis. The conditions noted are these: in vivo. The gist of the method:
as §1

The subject of the next data set is Cynomolgus monkey. Description: In vivo agonist activity at LXR-beta in cynomolgus monkey assessed as induction of ABCG1 gene at 10 mg/kg/day, po qd administered via gavage for 14 days. Format: functional, Macaca fascicularis. The procedure, abridged: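 Cynomolgus monkeys dosed daily for 14 days. ABCG1 mRNA induction measured in blood cells on day 14 and expressed as fold change. Plasma drug concentration taken about 5 h post-dose. Plasma triglycerides also measured against baseline, with significance by ANOVA.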

The target in data set [3] is T1, Oxysterols receptor LXR-beta (Homo sapiens) (UniProt P55055).
T1 sequence (whole entry): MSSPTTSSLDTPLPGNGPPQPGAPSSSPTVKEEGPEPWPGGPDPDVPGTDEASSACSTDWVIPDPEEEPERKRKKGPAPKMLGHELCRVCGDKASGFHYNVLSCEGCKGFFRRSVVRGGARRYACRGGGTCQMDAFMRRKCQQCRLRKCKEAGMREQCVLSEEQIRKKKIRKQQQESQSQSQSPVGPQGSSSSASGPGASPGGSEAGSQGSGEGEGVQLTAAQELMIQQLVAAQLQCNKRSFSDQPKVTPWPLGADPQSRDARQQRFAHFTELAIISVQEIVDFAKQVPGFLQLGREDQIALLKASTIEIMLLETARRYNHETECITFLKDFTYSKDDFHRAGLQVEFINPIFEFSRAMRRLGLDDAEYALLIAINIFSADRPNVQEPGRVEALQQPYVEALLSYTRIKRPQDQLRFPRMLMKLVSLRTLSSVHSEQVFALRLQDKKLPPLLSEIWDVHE
Description: Agonist activity at human LXR-beta expressed in African green monkey CV1 cells measured after 18 to 20 hrs by luciferase reporter gene assay relative to pan agonist 1-(2,4-difluorobenzyl)-2-oxo-6-(4-phenoxyphenyl)-4-(trifluoromethyl)-1,2-dihydropyridine-3-carbonitrile. Format: cell-based. The conditions noted are these: CV-1. A general note: A reporter such as luciferase makes a cellular process visible.

Data set [4] addresses T2, Oxysterols receptor LXR-beta (Homo sapiens, UniProt P55055).
T2 sequence (P55055 whole entry): T1 sequence (whole entry)
As to the kind of experiment: Agonist activity at human LXR-beta expressed in African green monkey CV1 cells measured after 18 to 20 hrs by luciferase reporter gene assay. It is filed as cell-based, CV-1.

The target of data set [5] is Retinoic acid receptor RXR-alpha/oxysterols receptor LXR-beta (Homo sapiens, UniProt P55055). Description: Displacement of [3H]-24,25-epoxycholesterol from human LXRbeta/RXRalpha expressed in baculovirus infected Sf9 cells by scintillation proximity analysis. The procedure, abridged: (§2)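 Binding affinity measured using full-length LXRα–RXRα and LXRβ–RXRα heterodimers.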
(In a radioligand displacement assay an active substance lowers the binding of a labelled ligand.)

Data set [6] concerns the target Retinoic acid receptor RXR-alpha/oxysterols receptor LXR-alpha (Homo sapiens, UniProt Q13133). Description: Displacement of [3H]-24,25-epoxycholesterol from human LXRalpha/RXRalpha expressed in baculovirus infected Sf9 cells by scintillation proximity analysis. The gist of the method:
as §2

Data set [7] addresses T3, Oxysterols receptor LXR-alpha (Homo sapiens, UniProt Q13133).
T3 sequence (Q13133 whole entry): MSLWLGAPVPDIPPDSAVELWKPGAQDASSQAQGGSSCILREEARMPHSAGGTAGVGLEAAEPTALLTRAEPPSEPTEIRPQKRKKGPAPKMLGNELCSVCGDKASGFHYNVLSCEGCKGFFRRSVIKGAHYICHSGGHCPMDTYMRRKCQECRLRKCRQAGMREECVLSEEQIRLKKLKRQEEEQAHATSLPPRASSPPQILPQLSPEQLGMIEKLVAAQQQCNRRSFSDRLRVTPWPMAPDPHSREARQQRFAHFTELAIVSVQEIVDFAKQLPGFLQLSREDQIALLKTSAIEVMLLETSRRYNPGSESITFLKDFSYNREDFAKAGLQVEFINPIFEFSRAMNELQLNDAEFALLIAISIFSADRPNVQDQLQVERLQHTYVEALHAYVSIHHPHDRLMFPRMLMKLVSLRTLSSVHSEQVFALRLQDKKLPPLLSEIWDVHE
Description: Agonist activity at human LXR-alpha expressed in African green monkey CV1 cells measured after 18 to 20 hrs by luciferase reporter gene assay relative to pan agonist 1-(2,4-difluorobenzyl)-2-oxo-6-(4-phenoxyphenyl)-4-(trifluoromethyl)-1,2-dihydropyridine-3-carbonitrile. Format: cell-based. The conditions noted are these: CV-1, human; read-out: Efficacy.

Data set [8] concerns the target T2, Oxysterols receptor LXR-beta. As to the kind of experiment: Agonist activity at LXR-beta in human HeLa cells assessed as induction of ABCA1 by beta-galactosidase/luciferase reporter gene assay. It is filed as cell-based. The gist of the method: (§3)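 HeLa cells carrying endogenous LXRα and LXRβ receptors, transfected with an ABCA1 LXREx3 reporter construct; agonist-driven reporter induction measured.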

The target in data set [9] is T3, Oxysterols receptor LXR-alpha. As to the kind of experiment: Agonist activity at human LXR-alpha expressed in African green monkey CV1 cells measured after 18 to 20 hrs by luciferase reporter gene assay. It is filed as cell-based, CV-1.
Data set [10] deals with T1, Oxysterols receptor LXR-beta (Homo sapiens). Description: Agonist activity at LXR-beta in human HeLa cells assessed as induction of ABCA1 by beta-galactosidase/luciferase reporter gene assay relative to control. It is filed as cell-based. The procedure, abridged:
as §3

Data set [11] has as its target T2, Oxysterols receptor LXR-beta. Description: Agonist activity at LXR-beta in human whole blood assessed as ABCA1 gene induction by measuring ABCA1 mRNA level after 4 hrs by SYBR-Green dye-based Q-PCR analysis. Format: tissue-based.
For data set [12], the target named is T1, Oxysterols receptor LXR-beta (Homo sapiens). As to the kind of experiment: Agonist activity at LXR-beta in human whole blood assessed as ABCA1 gene induction by measuring ABCA1 mRNA level after 4 hrs by SYBR-Green dye-based Q-PCR analysis relative to pan agonist 2-(4-(5-(5-cyano-1-(2,4-difluorobenzyl)-6-oxo-4-(trifluoromethyl)-1,6-dihydropyridin-2-yl)thiophen-2-yl)-3-methylphenyl)acetic acid. Format: tissue-based.

The nature of data set [13]: Half life in cynomolgus monkey at 0.25 mg/kg, iv administered as 10 mins infusion by LC/MS/MS analysis. The conditions noted are these: in vivo. It is filed as ADME, organism-based, Macaca fascicularis. The gist of the method: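 Cynomolgus monkey intravenous PK, with n = 2 animals at the 0.25 mg/kg dose. Plasma clearance (mL/min/kg) and terminal t1/2 (h) derived from the plasma concentration–time profile.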

pEC50, pKi: −log10 of the molar value.

Retinoic acid receptor RXR-alpha/oxysterols receptor LXR-alpha, sequence (P19793 whole entry, one chain of several): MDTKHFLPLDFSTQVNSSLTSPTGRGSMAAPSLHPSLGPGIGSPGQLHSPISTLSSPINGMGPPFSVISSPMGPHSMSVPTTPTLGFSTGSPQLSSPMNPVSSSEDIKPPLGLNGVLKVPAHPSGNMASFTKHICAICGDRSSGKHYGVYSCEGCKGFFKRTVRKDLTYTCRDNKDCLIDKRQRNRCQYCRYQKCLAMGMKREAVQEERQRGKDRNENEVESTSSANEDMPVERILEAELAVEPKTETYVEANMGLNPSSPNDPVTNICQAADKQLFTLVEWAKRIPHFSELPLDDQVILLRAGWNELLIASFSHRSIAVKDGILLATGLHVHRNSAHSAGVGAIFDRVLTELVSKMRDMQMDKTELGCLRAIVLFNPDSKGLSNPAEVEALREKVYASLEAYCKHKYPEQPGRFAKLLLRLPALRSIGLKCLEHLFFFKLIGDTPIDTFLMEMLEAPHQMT
Retinoic acid receptor RXR-alpha/oxysterols receptor LXR-beta, sequence (P19793 whole entry, one chain of several): as above

`O=S(=O)(c1ccccc1)N(CC(F)(F)F)c1ccc(C(O)(C(F)(F)F)C(F)(F)F)cc1` [T091317]: the Efficacy in the data set listed under Macaca fascicularis turned out to be 100%. In [1], this compound returned a concentration at 5 h of 200 nM. In [2], this compound registered an Activity of 140%. Also, in the data set with Cynomolgus monkey, the “fold change (FC)” value stood at 6.
Turning to `CC(C)(O)c1cn(-c2ccc(-c3ccc(CO)c(S(C)(=O)=O)c3)cc2)c(Cc2ccccc2Cl)n1`, the Efficacy in data set [3] turned out to be 50%; in data set [10] it was 54%; in data set [12], 72%. The pEC50 was 7.22 in data set [4], 8.05 in data set [8], 7.00 in data set [9] and 6.52 in [11]. The negative logarithm of the Ki (pKi) is 8.30 in data set [5] and 7.51 in data set [6]. The Emax in data set [7] was 39%. Besides, the t1/2 in [13] is 48 min.

Broadly, the pEC50 is −log10 of the EC50, conventionally taken in molar units. In general, pKi refers to the Ki on a negative log10 scale, so that one unit is a factor of ten.
